Measurements from ChEMBL document CHEMBL4425095, “Novel Cephalosporins Selectively Active on Nonreplicating Mycobacterium tuberculosis” (J Med Chem, 2016).
In brackets after ≈: the same amount, converted by molar mass. Activity calls are given as the source filed them. The calls are words filed in the database; no cut-off is given here.

How the values were obtained:
[1] = system: Mycobacterium tuberculosis; assay: Antimycobacterial activity against non-replicating Mycobacterium tuberculosis mc2 6220 harboring panCD/lysA deletion mutant incubated for 3 days measured at OD580 = 0.01 by two-fold serial dilution method; assay type: functional
In short: (§1)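 M. tuberculosis mc26220 washed twice in PBS-tyloxapol and resuspended in Sauton's-based nonreplicating medium (pH 5.0, butyrate 0.05%, BSA, tyloxapol, lysine, pantothenate, 0.5 mM NaNO2). Incubated at 1% O2, 5% CO2 with 2-fold serially diluted compound from DMSO. After 3 days, diluted 5-fold in fresh replicating medium for outgrowth at 20% O2. Reported as MIC90.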

[2] = system: Mycobacterium tuberculosis; assay: Antimycobacterial activity against non-replicating Mycobacterium tuberculosis mc2 6220 harboring panCD/lysA deletion mutant incubated for 7 days measured at OD580 = 0.1 by two-fold serial dilution method; assay type: functional; in short: as §1
[3] = system: Mycobacterium tuberculosis; assay: Antimycobacterial activity against replicating Mycobacterium tuberculosis mc2 6220 harboring panCD/lysA deletion mutant by two-fold serial dilution method; assay type: functional
In short: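 M. tuberculosis mc26220 in replicating medium supplemented with glycerol (final 0.5%), OADC, casamino acids 0.05%, lysine 240 μg/mL and pantothenate 24 μg/mL. Exposed to 2-fold serially diluted compound from DMSO. OD580 read after 7 days at 20% O2, 5% CO2. Reported as MIC90.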

[4] = system: Mycobacterium tuberculosis; assay: Antimycobacterial activity against replicating Mycobacterium tuberculosis mc2 6220 harboring panCD/lysA deletion mutant incubated for 3 days measured at OD580 = 0.01 by two-fold serial dilution method; assay type: functional
[5] = system: Mycobacterium tuberculosis; assay: Antimycobacterial activity against non-replicating Mycobacterium tuberculosis mc2 6220 harboring panCD/lysA deletion mutant incubated for 7 days measured at OD580 = 0.01 by high throughput screen assay; assay type: functional, organism-based
[6] = system: Mycobacterium tuberculosis; assay: Antimycobacterial activity against non-replicating Mycobacterium tuberculosis mc2 6220 harboring panCD/lysA deletion mutant incubated for 6 days measured at OD580 = 0.1 by two-fold serial dilution method; assay type: functional; in short: as §1
[7] = system: Mycobacterium tuberculosis; assay: Antimycobacterial activity against non-replicating Mycobacterium tuberculosis mc2 6220 harboring panCD/lysA deletion mutant incubated for 3 days measured at OD580 = 0.1 by two-fold serial dilution method; assay type: functional; in short: as §1
[8] = system: Mycobacterium tuberculosis; assay: Antimycobacterial activity against non-replicating Mycobacterium tuberculosis mc2 6220 harboring panCD/lysA deletion mutant incubated for 6 days measured at OD580 = 0.01 by two-fold serial dilution method; assay type: functional; in short: as §1
[9] = system: Mycobacterium tuberculosis; assay: Antimycobacterial activity against non-replicating Mycobacterium tuberculosis mc2 6220 harboring panCD/lysA deletion mutant incubated for 7 days measured at OD580 = 0.01 by two-fold serial dilution method; assay type: functional; in short: as §1

| Compound | MIC90 [2] [µg/mL] | MIC90 [3] [µg/mL] | MIC90 [7] [µg/mL] | MIC90 [9] [µg/mL] | also measured |
| --- | --- | --- | --- | --- | --- |
| COC(=O)C1=C(C)CS[C@@H]2[C@H](NC(=O)CCc3ccc(OC)cc3)C(=O)N12 | 3.28 (≈ 8.4 µM) | 59.82 (≈ 153 µM) |  |  | MIC90 [1]: 0.39 µg/mL (≈ 0.999 µM) |
| CCCN[C@@H]1C(=O)N2C(C(=O)OCCC)=C(C)CS[C@H]12 |  | >100 | 2.69 (≈ 9.01 µM) |  | MIC90 [1]: 0.7 µg/mL (≈ 2.35 µM); MIC90 [4]: >100 µg/mL; Activity [5]: Active; MIC90 [6]: 0.45 µg/mL (≈ 1.51 µM) |
| C#CCOC(=O)C1=C(C)CS[C@@H]2[C@H](NC(=O)CCc3ccccc3)C(=O)N12 |  | >100 | 19.97 (≈ 51.9 µM) |  | MIC90 [1]: 1.11 µg/mL (≈ 2.89 µM) |
| COc1ccc(OCC(=O)N[C@@H]2C(=O)N3C(c4nc(C)no4)=C(C)CS[C@H]23)cc1 |  | >100 | 14.57 (≈ 35 µM) |  |  |
| CCCOC(=O)C1=C(C)CS[C@@H]2[C@H](NC(=O)COc3ccccc3)C(=O)N12 | 1.05 (≈ 2.69 µM) | >100 | 1.76 (≈ 4.51 µM) | 0.64 (≈ 1.64 µM) | MIC90 [1]: 0.9 µg/mL (≈ 2.3 µM); MIC90 [4]: >100 µg/mL; MIC90 [8]: 0.64 µg/mL (≈ 1.64 µM); Activity [5]: Active; MIC90 [6]: 1.05 µg/mL (≈ 2.69 µM) |
| CCCCOc1ccc(CCC(=O)N[C@@H]2C(=O)N3C(c4nc(C)no4)=C(C)CS[C@H]23)cc1 |  | >100 | 59.36 (≈ 130 µM) |  |  |
| C#CCOC(=O)C1=C(C)CS[C@@H]2[C@H](NC(=O)CCc3ccc(Cl)cc3)C(=O)N12 |  | >100 | 7.85 (≈ 18.7 µM) |  | MIC90 [1]: 0.56 µg/mL (≈ 1.34 µM) |
| CCCc1noc(C2=C(C)CS[C@@H]3[C@H](NC(=O)COc4ccc(C)cc4)C(=O)N23)n1 |  | >100 | 14.31 (≈ 33.4 µM) |  |  |
| CCCc1noc(C2=C(C)CS[C@@H]3[C@H](NC(=O)Cc4ccc(Cl)cc4)C(=O)N23)n1 |  | >100 | 2.63 (≈ 6.07 µM) |  |  |
| CC1=C(c2nc(C)no2)N2C(=O)[C@@H](NC(=O)COc3ccc(C(F)(F)F)cc3)[C@H]2SC1 |  | >100 | 5.26 (≈ 11.6 µM) |  |  |
| CCCOC(=O)N[C@@H]1C(=O)N2C(C(=O)OCCC)=C(C)CS[C@H]12 |  | 55.44 (≈ 162 µM) | 2.61 (≈ 7.62 µM) |  | MIC90 [1]: 3.11 µg/mL (≈ 9.08 µM); MIC90 [4]: 55.44 µg/mL (≈ 162 µM); Activity [5]: Active; MIC90 [6]: 0.52 µg/mL (≈ 1.52 µM) |
| CC1=C(C(=O)O)N2C(=O)[C@@H](NC(=O)[C@H](N)c3ccccc3)[C@H]2SC1 [CEPHALEXIN ANHYDROUS] | 100 (≈ 288 µM) | 33.99 (≈ 97.8 µM) | 61.35 (≈ 177 µM) |  | MIC90 [1]: 97.93 µg/mL (≈ 282 µM); MIC90 [4]: 33.99 µg/mL (≈ 97.8 µM); MIC90 [6]: 70.42 µg/mL (≈ 203 µM) |
| CC1=C(c2nc(C)no2)N2C(=O)[C@@H](NC(=O)OCC(Cl)(Cl)Cl)[C@H]2SC1 | 0.92 (≈ 2.15 µM) | >100 |  | 0.46 (≈ 1.08 µM) |  |
| CCOC(=O)C1=C(C)CS[C@@H]2[C@H](NC(=O)CCc3ccccc3)C(=O)N12 | 1.15 (≈ 3.07 µM) | >100 |  | 0.47 (≈ 1.26 µM) |  |
| CCCOC(=O)C1C(C)=CS[C@@H]2[C@H](NC(=O)CCc3ccc(OC)cc3)C(=O)N12 (some centres not stated) | <0.23 | 49.5 (≈ 118 µM) |  | 0.21 (≈ 0.502 µM) |  |
| CNC(=O)C1=C(C)CS[C@@H]2[C@H](NC(=O)COc3ccccc3)C(=O)N12 | >36.14 | >100 |  | >36.14 |  |
| CC1=C(c2nc(C)no2)N2C(=O)[C@@H](NC(=O)COc3cccc(Cl)c3)[C@H]2SC1 |  | >100 | 2.59 (≈ 6.15 µM) |  |  |

| Compound | MIC90 [2] [µg/mL] | MIC90 [3] [µg/mL] | MIC90 [7] [µg/mL] | MIC90 [9] [µg/mL] | also measured |
| --- | --- | --- | --- | --- | --- |
| COCC1=C(C)CS[C@@H]2[C@H](NC(=O)COc3ccccc3)C(=O)N12 |  | >96.74 | >100 |  |  |
| CCOC(=O)C1=C(C)CS[C@@H]2[C@H](NC(=O)COc3ccccc3)C(=O)N12 | 1.71 (≈ 4.54 µM) | 57.85 (≈ 154 µM) |  | 0.66 (≈ 1.75 µM) |  |
| CCCOC[C@H]1C(C)=CS[C@@H]2[C@H](NC(=O)COc3ccccc3)C(=O)N21 |  | >100 | >100 |  |  |
| CC(=O)OCC1=C(C(=O)O)N2C(=O)[C@@H](NC(=O)Cc3cccs3)[C@H]2SC1 [CEPHALOTHIN] | >100 | >100 |  | 95.53 (≈ 241 µM) |  |
| COC(=O)C1=C(C)CS[C@@H]2[C@H](NC(=O)[C@@H](c3ccccc3)N(C)C)C(=O)N12 | >38.95 | >100 |  | >38.95 |  |
| COC(=O)C1=C(C)CS[C@@H]2[C@H](NC(=O)CCc3ccccc3)C(=O)N12 | 1.27 (≈ 3.52 µM) | >100 |  | 10.4 (≈ 28.9 µM) |  |
| CCCc1noc(C2=C(C)CS[C@@H]3[C@H](NC(=O)c4ccc(Cl)cc4)C(=O)N23)n1 | 2.28 (≈ 5.44 µM) | >100 |  | 1.06 (≈ 2.53 µM) |  |
| CC1=C(C(=O)O/N=C(\C)N)N2C(=O)[C@@H](NC(=O)COc3ccccc3)[C@H]2SC1 | 8.12 (≈ 20.1 µM) | >100 |  | 5.6 (≈ 13.8 µM) |  |
| CCCc1noc(C2=C(C)CS[C@@H]3[C@H](NC(=O)COc4ccc(Cl)cc4)C(=O)N23)n1 | 3.87 (≈ 8.62 µM) | >100 |  | 1.36 (≈ 3.03 µM) |  |
| C#CCOC(=O)C1=C(C)CS[C@@H]2[C@H](NC(=O)COc3ccc(Cl)cc3)C(=O)N12 | 3.95 (≈ 9.39 µM) | >100 |  | 1.53 (≈ 3.64 µM) |  |
| CCCc1noc(C2=C(C)CS[C@@H]3[C@H](NC(=O)CCc4ccccc4Cl)C(=O)N23)n1 | 1.27 (≈ 2.84 µM) | >100 |  | 0.52 (≈ 1.16 µM) |  |
| CC1=C(c2nc(C)no2)N2C(=O)[C@@H](NC(=O)COc3ccccc3)[C@H]2SC1 | 1.85 (≈ 4.79 µM) | >100 |  | 0.88 (≈ 2.28 µM) |  |
| CC1=CS[C@@H]2[C@H](NC(=O)COc3ccccc3)C(=O)N2[C@H]1CO |  | >100 | >100 |  |  |
| CC1=C(c2nc(C)no2)N2C(=O)[C@@H](NC(=O)OC(C)(C)C)[C@H]2SC1 | 9.16 (≈ 26 µM) | >100 |  | 5.3 (≈ 15 µM) |  |
| CCCCOc1ccc(CCC(=O)N[C@@H]2C(=O)N3C(c4nc(CCC)no4)=C(C)CS[C@H]23)cc1 | 0.76 (≈ 1.57 µM) | >100 |  | 0.47 (≈ 0.97 µM) |  |
| CC1=C(c2nc(C)no2)N2C(=O)[C@@H](NC(=O)COc3ccc(C)cc3)[C@H]2SC1 |  | >100 | 7.42 (≈ 18.5 µM) |  |  |
| CC1=C(C(=O)O)N2C(=O)[C@@H](NC(=O)Cc3ccc(Cl)cc3)[C@H]2SC1 | >36.68 | 81.38 (≈ 222 µM) |  | >36.68 |  |
